Screens: PubChem BioAssay, several laboratories
Only some compounds are listed: those with a hit (about 4.9% of all), similar ones and a draw of the others.
PHOSPHO1 inh = blocks human PHOSPHO1 phosphatase activity. Q8TCT1. recombinant PHOSPHO1, absorbance phosphatase assay. inhibition, % at 13.3 µM. 1.1% of 290,000 active. AID 1565; in the data active = inhibition above about 60%
HSF-1 act = increases HSF-1 driven luciferase reporter signal; NIH3T3-HGL HSF-1 luciferase reporter, MG132, 8 h; 100% = twice DMSO control signal; AID 504408; activation, % at 9 µM; 1.7% of 300,000 active;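 active = mean replicate activation of at least 50% with a set share of replicates each reaching 50%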;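 also: 0% = median of the neutral control wells and 100% = twice that signal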
CHT allo act = allosteric activators of human choline transporter CHT | Q9GZV3 | CHT-expressing cells, membrane potential dye, choline EC20; hits give high values; LV-AA mutant CHT in HEK293 cells | B-score at 10 µM | 0.49% of 310,000 active;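 active = initial fluorescence not abnormally high and integrated response B-score, plate-corrected, over 3 SD above library mean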
Target sequence (Q9GZV3 whole entry, looked up): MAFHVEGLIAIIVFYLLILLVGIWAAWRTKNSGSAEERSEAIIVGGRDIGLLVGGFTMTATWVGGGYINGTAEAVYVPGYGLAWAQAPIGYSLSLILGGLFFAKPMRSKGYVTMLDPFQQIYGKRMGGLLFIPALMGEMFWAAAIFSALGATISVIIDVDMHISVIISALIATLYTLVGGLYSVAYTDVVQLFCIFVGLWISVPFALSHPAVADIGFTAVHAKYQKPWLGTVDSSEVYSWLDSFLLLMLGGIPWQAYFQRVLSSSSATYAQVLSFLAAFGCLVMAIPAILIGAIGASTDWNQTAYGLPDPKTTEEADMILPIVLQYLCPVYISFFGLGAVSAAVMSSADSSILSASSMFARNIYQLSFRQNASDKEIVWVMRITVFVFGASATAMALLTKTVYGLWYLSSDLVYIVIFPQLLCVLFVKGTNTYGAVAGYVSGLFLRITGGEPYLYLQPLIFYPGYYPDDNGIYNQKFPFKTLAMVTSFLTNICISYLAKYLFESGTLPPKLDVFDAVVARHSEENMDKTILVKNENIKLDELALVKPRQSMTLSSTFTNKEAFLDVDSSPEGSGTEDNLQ
Lipid droplet = hepatic lipid droplet formation modulation. AID 1656. AML12 mouse hepatocytes, oleate lipid droplets, BODIPY imaging. 0.4% of 240,000 active. inhibition, % at 6.5 µM;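 active = lipid droplet intensity inhibited by at least 50%, with more than 500 cells counted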
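material = mouse AML12 hepatocyte cell line, fixed after treatment | also added = 100 µM oleic acid challenge | doses = compound at 6.5 µM only | schedule = overnight exposure | technique = Image-based BODIPY and DAPI two-channel analysis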
CHT block = human CHT choline transport inhibition; 0.86% of 310,000 active; CHT-expressing cells, membrane potential dye, choline response; hits give low values; AID 488975; Q9GZV3; B-score at 10 µM;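 active = B-score over 3 SD under the library average, and starting fluorescence ratio not unusually high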;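 also: choline stimulus applied at its EC90 after an EC20 pre-addition; B-score computed on integrated fluorescence ratio after choline addition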
HSF1 inh = HSF1 inhibition; NIH3T3-HGL HSE-luciferase, MG132-induced, luminescence 8 h; hits give low values; activity change, negative = inhibition, % at 7.5 µM (by protocol); 0.77% of 300,000 active;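 active = more than half of replicate wells show activity change below -50%, luminescence cut by over half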;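 also: luciferase reports HSF-1 transcriptional activity via heat shock element; 0% = median of DMSO wells and -100% = zero luminescence signal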
An asterisk follows results filed as active; i = inactive; x = not tested or not shown.

SMILES	PHOSPHO1 inh	HSF-1 act	CHT allo act	Lipid droplet	CHT block	HSF1 inh
COc1ccc(CN(C)C(=O)c2ccccc2Sc2ccccc2C#N)cc1OC	9	25	i	0	i	7
CCNC(=S)N1CC(C)OC(C)C1 (stereo not given)	17	8	i	x	i	-6
CC(C)NC(=O)CN(C(=O)CCC(=O)Nc1nccs1)c1ccc2c(c1)OCO2	5	66*	i	12	i	22
CCOc1cc(C(c2c(C)[nH][nH]c2=O)c2c(C)[nH][nH]c2=O)cc(Br)c1OC	16	-76	i	3	i	-69*
COc1ccc(NC(=O)CN2C(=O)NC3(CC(C)CC(C)(C)C3)C2=O)cc1S(=O)(=O)N1CCCCC1 (stereo not given)	x	4	i	x	i	3
CCOC(=O)Cc1csc(NC(=O)c2cccc([N+](=O)[O-])c2)n1	11	-3	i	-8	i	-2
O=S(=O)(c1ccc2c(c1)C(=NO)c1cc(S(=O)(=O)N3CCCCC3)ccc1-2)N1CCCCC1	31	-94	i	x	i	-94*
CC1CN(C(=O)Cc2ccc(-c3ccccc3)cc2)CC(C)O1 (stereo not given)	-11	-4	i	-19	i	1
N#CC1=C(N)N(c2ccc(Oc3ccccc3)cc2)C(=O)C1	-14	-91	i	17	i	-89*
COC(=O)c1cccc(C(=O)N2CCCC(C(=O)c3ccccc3OC)C2)c1 (stereo not given)	31	59*	i	3	i	20
CC(C)n1cc(NC(=O)COc2ccccc2Cl)cn1	35	4	i	-32	i	-2
CCOc1ccc(S(=O)(=O)Nc2cc(Sc3ncn[nH]3)c3oc(=O)sc3c2)cc1	103*	3	i	x	i	2
Cc1ccccc1-c1nc(CS(=O)CC(=O)NCCc2ccc(Cl)cc2)c(C)o1 (stereo not given)	42	7	i	-4	i	5
CCCn1c(SCC(=O)c2cc(C)ccc2C)n[nH]c1=O	94*	7	i	-9	i	4
CN1CCN(S(=O)(=O)c2cccc(C(=O)NCCOc3ccccc3F)c2)CC1	48	-5	i	0	i	-3
Cc1ccc(C2N(c3nccs3)C(=O)C3CCCN32)cc1 (stereo not given)	11	30	i	x	i	1
CCC(=O)N1CCN(c2ccc(NC(=O)c3ccc4ccccc4c3)cc2)CC1	-56	66*	i	0	i	28
CCCN1C=CC(=C2C(=O)c3ccccc3C2=O)C=C1	9	-85	i	-3	i	-83*
CC1CCN(S(=O)(=O)c2ccc3c(c2)c(=O)c(C(=O)NCc2ccco2)cn3C)CC1	-3	0	i	2	i	5
Cc1cccc(-c2cc(C(=O)Nc3ccncc3)c3ccccc3n2)c1	x	63*	x	0	x	50
C=CCn1c2ccccc2n2nc(C)c(=O)nc12	-3	10	i	-1	i	-6
CC(=O)c1sc2nc(-c3cccs3)ccc2c1N	73*	-4	i	7	i	12
CO/N=C/C1CCN(c2ncc(C(F)(F)F)cc2Cl)C1=O (stereo not given)	24	47	i	-2	i	9
O=c1oc2cc(OCCO)ccc2c2c1CCCC2	x	13	i	-6	i	1
CC(C)CNC1CCS(=O)(=O)C1 (stereo not given)	0	-3	i	-1	i	-1
SMILES	PHOSPHO1 inh	HSF-1 act	CHT allo act	Lipid droplet	CHT block	HSF1 inh
Cc1c(C(=O)N2CCc3ccccc3C2)oc2ccccc12	12	44	i	8	i	40
O=c1[nH][nH]c(=S)n1-c1ccccc1C(F)(F)F	90*	x	x	-3	x	x
COc1ccc(/C=C/C(=O)OCC(=O)Nc2ccc(N3CCOCC3)cc2)cc1	1	5	i	4	i	-4
O=c1c(C(c2c(O)nc3n(c2=O)CCS3)c2cccc3ccccc23)c(O)nc2n1CCS2	35	4	i	x	i	-2
NC1=NC(=O)/C(=C/c2cn(Cc3ccccc3)c3ccccc23)S1	-5	60*	i	6	i	12
Cc1ccccc1NC1=C/C(=N\S(=O)(=O)c2cccs2)c2ccccc2C1=O	1	-95	i	26	i	-95*
O=C(CCC(=O)N1CCOc2ccccc21)NCCc1ccccc1	-25	-2	i	-10	i	-3
C=CCn1c(C)cc(C(=O)CSc2nc(N)cc(N)n2)c1C	-80	66*	i	-6	i	27
O=C(NCc1ccccn1)c1cc(-c2ccc(-c3ccccc3)cc2)nc2ccccc12	-44	84*	i	-4	i	29
COc1cc(/C(O)=C(\C#N)c2nc3ccccc3[nH]2)cc(OC)c1OC	20	16	i	2	i	1
CN1CCc2c(sc(NC(=O)c3ccco3)c2C(N)=O)C1	28	8	i	-1	i	6
CCN(CC)S(=O)(=O)c1cccc(-c2n[nH]c(=S)n2/N=C/c2ccc(OC)cc2)c1	83*	2	i	0	i	-10
N#CC[C@H](Cc1ccccc1)N1CCN(CCc2ccccc2)CCC1=O	-2	7	i	x	i	-2
CS(=O)(=O)Cc1ccc(C(=O)NC(c2ccccc2)c2ccccc2)cc1	32	-37	i	13	i	-27
N#C/C(=C/c1ccccc1)C(=O)NCc1ccccc1	64*	4	i	2	i	3
Cc1nc(SCC(=O)Nc2nc3ccccc3s2)c(C#N)c(C)c1C	-12	-94	i	17	i	-92*
CCCCn1cnc2c(oc3nc4c(cc32)CCCC4)c1=O	0	53*	i	-6	i	12
CC(C)(C)NC(=O)CSC(=Nc1ccc(F)cc1)NC#N	12	-29	i	x	i	-14
O=[N+]([O-])/C(=C\Nc1ccccc1Cl)S(=O)(=O)c1ccccc1	87*	x	i	x	i	x
CC1(C)CC(=O)C2=C(C1)OC(N)=C(C#N)C2C#Cc1ccccc1 (stereo not given)	18	78*	i	x	i	22
CCOc1ccc(CN2CCNC(=O)C2CC(=O)N(C)C2CCCCC2)cc1 (stereo not given)	17	-3	i	-15	i	6
O=C(COC(=O)C1CCN(S(=O)(=O)c2cccc3cccnc23)CC1)c1ccc([N+](=O)[O-])cc1	-4	107*	i	4	i	61
O=C(c1ccc(Cl)cc1)C(CN1CCCCC1)c1ccccc1 (stereo not given)	24	107*	i	-16	i	86
